Laboratory results: ChEMBL document CHEMBL4190344, “Synthesis of substituted phenanthrene-9-benzimidazole conjugates: Cytotoxicity evaluation and apoptosis inducing studies” (Eur J Med Chem, 2017)
Active and inactive are the calls of the source. The rule behind the calls is not given here.

Legend:
PC-3 [1] = experiment: Induction of apoptosis in human PC3 cells assessed as viable cells level at 10 uM incubated for 24 hrs by annexin V-FITC/propidium iodide dual staining based flow cytometry (reference value: 76.73%); type: functional
In short: (§1)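 PC-3 cells were grown 24 h, then treated 24 h at 2.5, 5.0 or 10 µM. Cells were trypsinised, washed twice in ice-cold PBS and stained in binding buffer with Annexin V-FITC followed by propidium iodide at room temperature in the dark. 10,000 cells per sample were run on a flow cytometer, with quadrants scored as live, early apoptotic, late apoptotic or necrotic.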

PC-3 [2] = experiment: Induction of reactive oxygen species in human PC3 cells at 2.5 to 10 uM incubated for 6 hrs by DCFDA dye based spectrofluorometry; type: functional, cell-based
In short: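 PC-3 cells (1 × 10^6 cells/mL) adhered overnight, then were treated at 2.5, 5.0 or 10.0 µM. Medium was replaced with DCFDA 10 µM for 30 min in the dark, and fluorescence read by spectrofluorometer at ex 488/em 525 nm. N-acetyl cysteine pretreatment before compound and H2O2 were used as comparisons.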

PC-3 [3] = experiment: Induction of cell death in human PC3 cells assessed as induction of chromatin condensation at 10 uM incubated for 48 hrs by acridine orange and ethidium bromide staining based fluorescence microscopy; type: functional
In short: (§2)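 PC-3 cells (1 × 10^6 cells/mL) were treated with compound and kept 48 h at 37 °C, 5% CO2. Acridine orange and ethidium bromide (10 µg/mL) were added in equal volumes. After 10 min, cells were imaged by fluorescence microscopy (ex 488/em 550 nm, 200×).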

PC-3 [4] = experiment: Induction of apoptosis in human PC3 cells assessed as early apoptotic cells level at 10 uM incubated for 24 hrs by annexin V-FITC/propidium iodide dual staining based flow cytometry (reference value: 11.76%); type: functional; in short: as §1
PC-3 [5] = experiment: Induction of cell death in human PC3 cells assessed as induction of membrane blebbing at 10 uM incubated for 48 hrs by acridine orange and ethidium bromide staining based fluorescence microscopy; type: functional; in short: as §2
PC-3 [6] = experiment: Induction of morphological changes in human PC3 cells assessed as increase in cell detachment at 2.5 to 10 uM incubated for 48 hrs by phase contrast microscopy; type: functional, cell-based
In short: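 PC-3 cells at 1 × 10^5 cells/mL adhered overnight, then received compound at 2.5, 5.0 or 10.0 µM. After 48 h, morphology (viable cell number, nuclear shrinkage, detachment) was imaged by phase contrast microscopy.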

PC-3 [7] = experiment: Cell cycle arrest in human PC3 cells assessed as accumulation at S phase at 2.10 uM incubated for 24 hrs by propidium iodide staining based flow cytometry (reference value: 13.92%); type: functional
MDA-MB-453 = experiment: Cytotoxicity in human MDA-MB-453 cells incubated for 48 hrs by MTT assay; type: functional, cell-based; settings: MDA-MB-453, 48 h
In short: (§3)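 Cells (1 × 10^4/well) were seeded in medium with 10% FBS and left 24 h at 37 °C. Compound diluted in medium was then added, alongside a vehicle control, for 48 h. MTT (5 mg/mL stock) was added for 4 h, formazan dissolved in DMSO and absorbance read at 570 nm. IC50 taken as the concentration giving 50% inhibition.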

PC-3 [8] = experiment: Induction of apoptosis in human PC3 cells assessed as late apoptotic cells level at 2.5 uM incubated for 24 hrs by annexin V-FITC/propidium iodide dual staining based flow cytometry (reference value: 10.92%); type: functional; in short: as §1
DU-145 = experiment: Cytotoxicity in human DU145 cells incubated for 48 hrs by MTT assay; type: functional, cell-based; settings: DU-145, 48 h; in short: as §3
Calf thymus DNA = experiment: Binding affinity to calf thymus DNA assessed as increase in relative viscosity of DNA-compound complex at 5 uM by viscometry; type: nucleic-acid assay; settings: Bos taurus
In short: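 Viscosity titration of test compound (5 µM) into CT-DNA (50 µM) in 100 mM Tris-HCl pH 7.0. Rolling-ball viscometer, ball fall time read at angles of 20° to 70°, Peltier-held temperature, viscosity calculated at 25 °C.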

PC-3 [9] = experiment: Induction of apoptosis in human PC3 cells incubated for 24 hrs by annexin V-FITC/propidium iodide dual staining based flow cytometry; type: functional, cell-based; in short: as §1
PC-3 [10] = experiment: Induction of mitochondrial membrane potential loss in human PC3 cells assessed as JC1 aggregate level at 2.5 uM incubated for 24 hrs by JC1 staining based flow cytometry (reference value: 76.94%); type: functional
PC-3 [11] = experiment: Induction of apoptosis in human PC3 cells assessed as induction of condensed nuclei formation at 2.5 to 10 uM incubated for 48 hrs by DAPI staining based fluorescence microscopy; type: functional, cell-based
In short: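 Compound-treated PC-3 cells were PBS-washed, permeabilised with 0.1% Tween 20 for 10 min and stained with 1 µM DAPI. Nuclear morphology was viewed by fluorescence microscopy at ex 359/em 461 nm, 200×.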

PC-3 [12] = experiment: Induction of cell death in human PC3 cells assessed as induction of apoptotic body formation at 10 uM incubated for 48 hrs by acridine orange and ethidium bromide staining based fluorescence microscopy; type: functional; in short: as §2
PC-3 [13] = experiment: Induction of apoptosis in human PC3 cells assessed as early apoptotic cells level at 5 uM incubated for 24 hrs by annexin V-FITC/propidium iodide dual staining based flow cytometry (reference value: 11.76%); type: functional; in short: as §1
PC-3 [14] = experiment: Induction of apoptosis in human PC3 cells assessed as necrotic cells level at 10 uM incubated for 24 hrs by annexin V-FITC/propidium iodide dual staining based flow cytometry (reference value: 0.59%); type: functional; in short: as §1
PC-3 [15] = experiment: Induction of cell death in human PC3 cells assessed as induction of cell shrinkage at 10 uM incubated for 48 hrs by acridine orange and ethidium bromide staining based fluorescence microscopy; type: functional; in short: as §2
PC-3 [16] = experiment: Induction of apoptosis in human PC3 cells assessed as viable cells level at 2.5 uM incubated for 24 hrs by annexin V-FITC/propidium iodide dual staining based flow cytometry (reference value: 76.73%); type: functional; in short: as §1
PC-3 [17] = experiment: Cytotoxicity in human PC3 cells incubated for 48 hrs by MTT assay; type: functional, cell-based; settings: PC-3, 48 h; in short: as §3
PC-3 [18] = experiment: Cell cycle arrest in human PC3 cells assessed as accumulation at G2/M phase at 2.5 uM incubated for 24 hrs by propidium iodide staining based flow cytometry (reference value: 25.96%); type: functional
PC-3 [19] = experiment: Induction of mitochondrial membrane potential loss in human PC3 cells assessed as JC1 monomer level at 10 uM incubated for 24 hrs by JC1 staining based flow cytometry (reference value: 22.8%); type: functional
PC-3 [20] = experiment: Induction of mitochondrial membrane potential loss in human PC3 cells incubated for 24 hrs by JC1 staining based flow cytometry (reference value: 76.94%); type: functional, cell-based
PC-3 [21] = experiment: Cell cycle arrest in human PC3 cells assessed as accumulation at subG1 phase at 2.10 uM incubated for 24 hrs by propidium iodide staining based flow cytometry (reference value: 1.71%); type: functional
PC-3 [22] = experiment: Induction of apoptosis in human PC3 cells assessed as viable cells level at 5 uM incubated for 24 hrs by annexin V-FITC/propidium iodide dual staining based flow cytometry (reference value: 76.73%); type: functional; in short: as §1
PC-3 [23] = experiment: Induction of mitochondrial membrane potential loss in human PC3 cells assessed as JC1 monomer level at 5 uM incubated for 24 hrs by JC1 staining based flow cytometry (reference value: 22.8%); type: functional
PC-3 [24] = experiment: Cell cycle arrest in human PC3 cells assessed as accumulation at G0/G1 phase at 2.5 uM incubated for 24 hrs by propidium iodide staining based flow cytometry (reference value: 56.67%); type: functional

COc1ccc2cc(-c3nc4ccc(F)cc4[nH]3)c3cc(OC)c(OC)cc3c2c1
Activity (PC-3 [1]): 27.68% | Activity (PC-3 [2]): Dose-dependent effect | Activity (PC-3 [3]): Active | Activity (PC-3 [4]): 22.94% | Activity (PC-3 [5]): Active | Activity (PC-3 [6]): Active | Activity (PC-3 [7]): 11.76% | IC50 (MDA-MB-453): 6.61 µM | Activity (PC-3 [8]): 24.89% | IC50 (DU-145): > 20 µM | Activity (Calf thymus DNA): Active | Activity (PC-3 [9]): Dose-dependent effect | Activity (PC-3 [10]): 66.43% | Activity (PC-3 [11]): Active | Activity (PC-3 [12]): Active | Activity (PC-3 [13]): 33.41% | Activity (PC-3 [14]): 0.36% | Activity (PC-3 [15]): Active | Activity (PC-3 [16]): 38.69% | IC50 (PC-3 [17]): 6.32 µM | Activity (PC-3 [18]): 27.8% | Activity (PC-3 [19]): 95.64% | Activity (PC-3 [20]): Dose-dependent effect | Activity (PC-3 [21]): 5.01% | Activity (PC-3 [22]): 32.12% | Activity (PC-3 [23]): 67.42% | Activity (PC-3 [24]): 55.93%
